Experimental data published in ChEMBL document CHEMBL1147734, “Synthesis, chiral resolution, and enantiopharmacology of a potent 2,3-benzodiazepine derivative as noncompetitive AMPA receptor antagonist” (J Med Chem, 2006).
Activity calls are given as the source filed them. No cut-off for these calls is given here.

What was measured:
[1] = molecular target: T1, Glutamate receptor ionotropic, AMPA (Rattus norvegicus, UniProt P19490+P19491+P19492+P19493); assay: Displacement of [3H]CP-526427 from non competitive […] or benzodiazepine binding site of AMPA receptor from rat forebrain
How it was run: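 Adult male Sprague-Dawley rat forebrain membranes (P2 fraction, lysed in Tris acetate) diluted to 0.5 mg protein/mL in 50 mM Tris-HCl pH 7.4. Compound dilution series plus 3 nM [3H]CP-526,427, incubated 20 min at 30 °C, then filtered and counted by scintillation. Nonspecific binding taken with 10 µM unlabeled CP-526,427 or CP-465,022.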

[2] = test system: Mus musculus; assay: Effect on clonic phase of audiogenic seizures in DBA/2 mice after 30 min at 3.3-200 umol/kg, ip; format: functional; conditions: DBA/2, ip, 0.5 h
How it was run: (§1)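 DBA/2 mice, 8-12 g, 22-25 days old, either sex, 10 per group. Dosed ip, vehicle or 3.3-200 µmol/kg, then sound stimulus 30 min later; latency and incidence of each seizure phase scored. ED50 by Litchfield-Wilcoxon, 95% confidence limits, at least 32 animals per value.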

[3] = organism: Mus musculus; assay: Effect on locomotor activity assessed by rotarod test in DBA/2 mice; format: functional
How it was run: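 Rotarod locomotor deficit in DBA/2 mice after ip dosing across 3.3-200 µmol/kg. TD50 by Litchfield-Wilcoxon with 95% confidence limits, at least 32 animals per value.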

[4] = organism: Mus musculus; assay: Ratio of TD50 over ED50 (clonic phase of audiogenic seizures) in DBA/2 mice; format: functional
How it was run: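 Protective index: rotarod TD50 divided by clonic-phase audiogenic ED50, both from ip-dosed DBA/2 mice fitted by Litchfield-Wilcoxon.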

[5] = test system: Mus musculus; assay: Effect on tonic phase of audiogenic seizures in DBA/2 mice after 30 min at 3.3-200 umol/kg, ip; format: functional; conditions: DBA/2, ip, 0.5 h; how it was run: as §1
[6] = molecular target: Glutamate receptor ionotropic, AMPA (Rattus norvegicus) (UniProt P19491+P19492+P19493+P19490); assay: Inhibition of kainate induced [45Ca]2+ uptake in rat cerebellar granule cells expressing AMPA receptor at 32 uM; format: functional
How it was run: (§2)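 Primary rat cerebellar granule neurons preincubated 30 min with compound in BSS (HEPES, pH 7.3). Then exposed at room temperature for 10 min to 100 µM kainate with 10 µM glycine, 0.5 mM DTT and 0.5 µCi 45Ca2+. Washed in ice-cold BSS containing 5 mM EGTA, lysed in Triton X-100, radioactivity counted.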

[7] = molecular target: Glutamate NMDA receptor; assay: Displacement of [3H]glycine from Gly/NMDA receptor in rat cerebral cortex synaptic membranes; format: cell membranes, Membrane
How it was run: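 Rat cortical synaptic membranes with 8 nM [3H]glycine as ligand, following an earlier published method.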

[8] = molecular target: Glutamate NMDA receptor (Rattus norvegicus) (UniProt P35439+Q00959+Q00960+Q00961+Q62645+Q8VHN2+Q9R1M7); assay: Displacement of [3H](+)-MK-801 from rat cortical NMDA ion channel complex at 100 uM; format: protein-complex assay
How it was run: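 Rat cortical membranes washed in 5 mM Tris-HCl pH 7.4 with 0.08% Triton X-100, then pelleted and resuspended through four more cycles. Incubated 120 min at room temperature with 2.5 nM [3H]-(+)-MK-801, glutamic acid and glycine, with or without compound. Bound ligand separated on polyethylenimine-soaked GF/C filters. Nonspecific binding defined with phencyclidine.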

[9] = molecular target: T1, Glutamate receptor ionotropic, AMPA; assay: Inhibition of kainate induced [45Ca]2+ uptake in rat cerebellar granule cells expressing AMPA receptor; format: functional; how it was run: as §2
[10] = molecular target: T1, Glutamate receptor ionotropic, AMPA; assay: Displacement of [3H]AMPA from AMPA receptor in rat cerebral cortex synaptic membranes; format: cell membranes, Membrane
How it was run: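 Rat cerebral cortex synaptic membranes with 5 nM [3H]AMPA, following an earlier published method.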

**Q.** How did the IC50 [1] turn out when `C[C@H]1C(=O)NN=C(c2ccc(N)cc2)c2cc3c(cc21)OCO3` was run?
**A.** > 10 µM

**Q.** What about the ED50 [2] of the same compound?
**A.** 88.4 µmol/kg

**Q.** And the TD50 [3]?
**A.** >100 µM/kg

**Q.** What about the “Ratio TD50/ED50” value [4] of the same compound?
**A.** >1.1

**Q.** And the ED50 [5]?
**A.** 7.36 µmol/kg

**Q.** And the inhibition [6]?
**A.** inactive

**Q.** For `CC1C(=O)NN=C(c2ccc(N)cc2)c2cc3c(cc21)OCO3` (racemic), which IC50 [7] is on record?
**A.** > 100 µM

**Q.** What about the IC50 [1] of the same compound?
**A.** > 10 µM

**Q.** And the inhibition [8]?
**A.** 33%

**Q.** And the ED50 [2]?
**A.** 20.2 µmol/kg

**Q.** And the TD50 [3]?
**A.** 48.5 µM/kg

**Q.** And the IC50 [9]?
**A.** 12 µM

**Q.** What about the “Ratio TD50/ED50” value [4] of the same compound?
**A.** 2.4

**Q.** And the ED50 [5]?
**A.** 8.3 µmol/kg

**Q.** What about the inhibition [6] of the same compound?
**A.** 94%

**Q.** And the IC50 [10]?
**A.** > 100 µM

**Q.** With `C[C@@H]1C(=O)NN=C(c2ccc(N)cc2)c2cc3c(cc21)OCO3` as the compound, how does the IC50 [1] read?
**A.** 3.27 µM

**Q.** And the ED50 [2]?
**A.** 11 µmol/kg

**Q.** What about the TD50 [3] of the same compound?
**A.** 34.2 µM/kg

**Q.** What about the IC50 [9] of the same compound?
**A.** 6 µM

**Q.** What about the “Ratio TD50/ED50” value [4] of the same compound?
**A.** 3.1

**Q.** And the ED50 [5]?
**A.** 1.74 µmol/kg
